What is called EC50 is the concentration at which the effect is half-maximal.

The record followed here is ChEMBL document CHEMBL1157658, “Structure-activity relationship of (N)-Methanocarba phosphonate analogues of 5'-AMP as cardioprotective agents acting through a cardiac P2X receptor” (J Med Chem, 2010).

Activity calls are given as the source filed them. The rule behind the calls is not given here.

Assay [1] concerns the target T1, P2Y purinoceptor 1 (Homo sapiens, UniProt P47900). Put plainly: Agonist activity at human P2Y1 receptor expressed in human 1321N1 cells by PLC assay. It is filed as functional, cell-based.
Assay [2] concerns the target T1, P2Y purinoceptor 1. Put plainly: Activation of human P2Y1 receptor expressed in human 1321N1 cells assessed as induction of calcium flux by FLIPR assay. It is filed as functional, cell-based. On the technique in general: Calcium flux is commonly read through the fluorescence of an indicator in the cells.
The target in assay [3] is T1, P2Y purinoceptor 1. The assay can be described thus: Activation of human P2Y1 receptor expressed in human 1321N1 cells assessed as induction of calcium flux by FLIPR assay relative to 2-MeSADP. In kind it is functional, cell-based. The procedure, abridged:
(§1)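 1321N1 human astrocytoma cells stably expressing hP2Y1, grown overnight at 37 °C, 5% CO2 (to ~80% confluency), loaded with calcium-4 dye plus probenecid (no wash), 1 h at rt. Compounds diluted in Hank's buffer pH 7.2, tested up to 10 μM; FLIPR-Tetra at rt, ex 485/em 525 nm, duplicates. Response is peak fluorescence minus pre-exposure basal.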

The test system of assay [4] is Mus musculus. The assay can be described thus: Cardioprotective effect in calsequestrin transgenic mouse model of severe cardiomyopathy and heart failure assessed as improvement of echocardiography-derived fractional shortening at 3.3 uM, sc administered per day via minipump measured after 28 days by transthoracic echocardiographic analysis. In kind it is functional. The gist of the method: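 CSQ-overexpressing transgenic mice (lethal heart failure near 3 months); analogue dissolved at 3.3 μM in sterile saline/PBS pH 7.4 (200 μL pump load), sterile-filtered, infused subcutaneously by mini-osmotic pump at 6 μL/day for 28 days; vehicle-infused CSQ controls. Under 1% isoflurane, M-mode echocardiography gave LVEDD, LVESD and FS ((LVEDD-LVESD)/LVEDD), averaged over >3 cardiac cycles; one-way ANOVA with post-test.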

A further assay concerns 1321-N1. Put plainly: Induction of calcium flux in human 1321N1 cells at 10 uM by FLIPR assay. It is filed as functional, cell-based.
The target in assay [5] is T1, P2Y purinoceptor 1. The assay can be described thus: Activation of human P2Y1 receptor expressed in human 1321N1 cells assessed as induction of calcium flux up to 10 uM by FLIPR assay. It is filed as functional, cell-based. The procedure, abridged: as §1
In assay [6] the test system is Mus musculus. Put plainly: Cardioprotective effect in calsequestrin transgenic mouse model of heart failure assessed as increased shortening of heart septum and left ventricular free wall at 3.3 uM, sc administered per day via minipump measured after 28 days by transthoracic echocardiographic analysis. In kind it is functional, organism-based. The procedure, abridged: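 Calsequestrin-overexpressing transgenic mice (hypertrophy, lethal heart failure near 3 months). Compound at 3.3 μM in sterile saline/PBS pH 7.4, filter-sterilized, infused subcutaneously via osmotic minipump at 6 μL/day for 28 days; saline-infused controls. Under 1% isoflurane, M-mode echocardiography gave LVEDD, LVESD and FS = (LVEDD−LVESD)/LVEDD, averaged over >3 cardiac cycles; mean ± SE, one-way ANOVA with post-test.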

T1 sequence (P47900 whole entry): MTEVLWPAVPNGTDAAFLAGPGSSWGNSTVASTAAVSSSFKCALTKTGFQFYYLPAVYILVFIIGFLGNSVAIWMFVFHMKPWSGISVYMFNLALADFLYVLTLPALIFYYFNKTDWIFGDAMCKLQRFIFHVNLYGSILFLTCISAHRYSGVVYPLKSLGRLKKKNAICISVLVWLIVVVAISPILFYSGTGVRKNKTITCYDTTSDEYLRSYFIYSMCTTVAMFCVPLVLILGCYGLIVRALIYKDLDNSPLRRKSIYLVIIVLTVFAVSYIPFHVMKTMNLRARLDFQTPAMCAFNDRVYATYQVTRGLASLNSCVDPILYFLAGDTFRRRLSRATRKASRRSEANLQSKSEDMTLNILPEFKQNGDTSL

As to `Nc1nc(Cl)nc2c1ncn2[C@H]1[C@H](O)[C@H](O)[C@@]2(COP(=O)(O)O)C[C@H]12`, the figures for the EC50 at P2Y purinoceptor 1 [1] and at P2Y purinoceptor 1 [2] were 1.89 µM and 0.722 µM, respectively. In addition, the %max at P2Y purinoceptor 1 [3] was found to be 80%. For the same molecule, the Activity in the assay on Mus musculus [4] was found to be 15.47%.

With `CSc1nc(N)c2ncn([C@@H]3O[C@H](COP(=O)(O)OP(=O)(O)O)[C@@H](O)[C@H]3O)c2n1`, the result with 1321-N1 was inactive.

For the molecule `Nc1nc(Cl)nc2c1ncn2[C@H]1[C@H](O)[C@H](O)[C@@]2(CCP(=O)(O)O)C[C@H]12`, the outcome at P2Y purinoceptor 1 [5] was inactive. Also, the Activity in the assay on Mus musculus [4] came to 19.26%.

In the case of `Nc1ncnc2c1ncn2[C@H]1[C@H](O)[C@H](O)[C@@]2(CP(=O)(O)O)C[C@H]12`, on P2Y purinoceptor 1 [5], the outcome was inactive. Moreover, in the assay on Mus musculus [4], the Activity turned out to be 16.23%.

Consider `CP(=O)(O)C[C@]12C[C@@H]1[C@@H](n1cnc3c(N)nc(Cl)nc31)[C@H](O)[C@@H]2O`, for which the outcome on P2Y purinoceptor 1 [5] was inactive. In the assay on Mus musculus [4], the Activity was found to be 15%.

With `Nc1ncnc2c1ncn2[C@H]1[C@H](O)[C@H](O)[C@@]2(CCP(=O)(O)O)C[C@H]12`, the outcome on P2Y purinoceptor 1 [5] was inactive. Moreover, in the assay with Mus musculus [4], the Activity is recorded as 11.15%.

In the case of `Nc1ncnc2c1ncn2[C@H]1[C@H](O)[C@H](O)[C@@]2(/C=C/P(=O)(O)O)C[C@H]12`, the outcome on P2Y purinoceptor 1 [5] was inactive. Further, the Activity with Mus musculus [4] is reported as 13.88%.

Turning to `Nc1nc(Cl)nc2c1ncn2[C@H]1[C@H](O)[C@H](O)[C@@]2(/C=C/P(=O)(O)O)C[C@H]12`, the result at P2Y purinoceptor 1 [5] was inactive. For the same molecule, the Activity with Mus musculus [4] is recorded as 12.12%.

In the case of `Nc1nc(Cl)nc2c1ncn2[C@H]1[C@H](O)[C@H](O)[C@@]2(CP(=O)(O)O)C[C@H]12`, the result with Mus musculus [6] was Active. Further, at P2Y purinoceptor 1 [5], the result was inactive. Further, the Activity in the assay on Mus musculus [4] is recorded as 20.25%.
